Residue numbers refer to the chain shown, from its start.
Legend:
Conditions in all cases: stereoisomer not certain
OR5T2 S4G = test system: T1, OR5T2 S4G
T1 sequence (whole entry): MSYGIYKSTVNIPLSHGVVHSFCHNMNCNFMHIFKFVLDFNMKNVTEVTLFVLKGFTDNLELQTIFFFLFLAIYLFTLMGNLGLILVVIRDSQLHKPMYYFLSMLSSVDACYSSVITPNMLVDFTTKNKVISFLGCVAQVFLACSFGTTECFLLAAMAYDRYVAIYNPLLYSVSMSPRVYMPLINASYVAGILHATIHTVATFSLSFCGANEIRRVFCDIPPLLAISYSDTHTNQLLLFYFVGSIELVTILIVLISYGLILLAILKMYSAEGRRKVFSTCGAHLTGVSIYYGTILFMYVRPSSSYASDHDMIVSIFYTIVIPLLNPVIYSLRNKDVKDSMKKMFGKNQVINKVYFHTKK
Outline: (§1)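 Whether a receptor–molecule pair is responsive (active) rests on the original authors' judgment that its measured signal was statistically different from baseline. Pairs without that judgment are non-responsive (inactive). Sources used varied assay methods, commonly transient luciferase assays in mammalian cell lines.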

OR5T3 (Homo sapiens) = molecular target: T2, OR5T3 (Homo sapiens) (UniProt Q8NGG3)
T2 sequence (whole entry): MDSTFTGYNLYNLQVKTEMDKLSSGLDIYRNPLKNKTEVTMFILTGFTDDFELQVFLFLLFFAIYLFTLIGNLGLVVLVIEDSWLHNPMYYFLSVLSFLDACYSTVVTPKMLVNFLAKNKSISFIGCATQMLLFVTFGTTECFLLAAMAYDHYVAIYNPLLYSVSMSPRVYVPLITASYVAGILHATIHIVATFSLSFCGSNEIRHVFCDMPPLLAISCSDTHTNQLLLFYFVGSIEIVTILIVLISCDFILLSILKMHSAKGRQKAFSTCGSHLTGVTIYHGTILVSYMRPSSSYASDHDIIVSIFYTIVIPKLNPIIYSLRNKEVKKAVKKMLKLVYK
Outline: as §1

OR5V1 (Homo sapiens) = molecular target: T3, OR5V1 (Homo sapiens) (UniProt Q9UGF6)
T3 sequence (whole entry): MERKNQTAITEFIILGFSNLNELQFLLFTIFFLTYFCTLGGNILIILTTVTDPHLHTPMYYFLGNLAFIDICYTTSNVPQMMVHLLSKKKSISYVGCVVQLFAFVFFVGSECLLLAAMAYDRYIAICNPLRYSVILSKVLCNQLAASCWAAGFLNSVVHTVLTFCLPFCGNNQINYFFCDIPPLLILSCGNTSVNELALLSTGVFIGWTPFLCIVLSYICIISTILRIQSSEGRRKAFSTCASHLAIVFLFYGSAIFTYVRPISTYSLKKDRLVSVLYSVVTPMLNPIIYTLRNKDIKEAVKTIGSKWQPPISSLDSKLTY
Outline: as §1

OR5W2 (Homo sapiens) = molecular target: T4, OR5W2 (Homo sapiens) (UniProt Q8NH69)
T4 sequence (whole entry): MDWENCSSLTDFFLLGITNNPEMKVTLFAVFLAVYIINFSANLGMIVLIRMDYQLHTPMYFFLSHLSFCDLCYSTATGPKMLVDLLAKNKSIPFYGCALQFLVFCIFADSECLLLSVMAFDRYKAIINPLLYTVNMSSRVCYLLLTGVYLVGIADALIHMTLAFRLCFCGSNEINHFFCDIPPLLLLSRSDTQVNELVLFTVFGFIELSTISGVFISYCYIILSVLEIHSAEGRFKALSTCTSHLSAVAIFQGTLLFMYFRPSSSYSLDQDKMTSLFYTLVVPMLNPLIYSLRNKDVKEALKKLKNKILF
Outline: as §1

OR5W2 R189C = test system: T5, OR5W2 R189C
T5 sequence (whole entry): T4 sequence (whole entry) with R189C
Outline: as §1

OR6A2 (Homo sapiens) = molecular target: T6, OR6A2 (Homo sapiens) (UniProt O95222)
T6 sequence (whole entry): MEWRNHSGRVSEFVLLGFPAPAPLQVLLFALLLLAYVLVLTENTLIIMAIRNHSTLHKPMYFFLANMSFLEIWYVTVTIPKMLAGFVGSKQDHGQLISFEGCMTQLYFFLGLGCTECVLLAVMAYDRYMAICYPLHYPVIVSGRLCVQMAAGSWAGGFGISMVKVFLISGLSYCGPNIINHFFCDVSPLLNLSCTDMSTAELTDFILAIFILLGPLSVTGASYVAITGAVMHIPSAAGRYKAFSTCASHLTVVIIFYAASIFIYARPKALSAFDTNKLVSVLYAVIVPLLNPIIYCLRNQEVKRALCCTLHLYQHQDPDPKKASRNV
Outline: as §1

OR6A2 I50V = test system: T7, OR6A2 I50V
T7 sequence (whole entry): T6 sequence (whole entry) with I50V
Outline: as §1

OR6B1 (Homo sapiens) = molecular target: T8, OR6B1 (Homo sapiens) (UniProt O95007)
T8 sequence (whole entry): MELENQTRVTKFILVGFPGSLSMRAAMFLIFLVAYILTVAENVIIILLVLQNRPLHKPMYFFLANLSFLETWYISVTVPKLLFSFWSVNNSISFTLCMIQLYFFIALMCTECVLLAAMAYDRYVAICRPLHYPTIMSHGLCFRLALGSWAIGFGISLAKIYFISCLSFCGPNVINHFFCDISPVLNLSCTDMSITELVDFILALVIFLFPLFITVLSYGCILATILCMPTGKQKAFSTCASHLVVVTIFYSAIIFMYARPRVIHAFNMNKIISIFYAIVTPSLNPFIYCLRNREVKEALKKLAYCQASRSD
Outline: as §1

OR6B2 (Homo sapiens) = molecular target: T9, OR6B2 (Homo sapiens) (UniProt Q6IFH4)
T9 sequence (whole entry): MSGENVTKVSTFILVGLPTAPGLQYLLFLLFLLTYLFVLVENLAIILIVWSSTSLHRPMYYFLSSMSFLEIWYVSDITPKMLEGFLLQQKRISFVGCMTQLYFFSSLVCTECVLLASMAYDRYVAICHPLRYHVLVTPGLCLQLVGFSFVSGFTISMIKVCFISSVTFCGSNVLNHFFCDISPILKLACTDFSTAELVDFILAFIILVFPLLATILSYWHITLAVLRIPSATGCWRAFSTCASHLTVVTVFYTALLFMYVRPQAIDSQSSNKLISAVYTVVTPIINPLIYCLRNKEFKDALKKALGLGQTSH
Outline: as §1

OR6B2 R122C C179R = test system: T10, OR6B2 R122C C179R
T10 sequence (whole entry): T9 sequence (whole entry) with R122C, C179R
Outline: as §1

OR6B3 (Homo sapiens) = molecular target: T11, OR6B3 (Homo sapiens) (UniProt Q8NGW1)
T11 sequence (whole entry): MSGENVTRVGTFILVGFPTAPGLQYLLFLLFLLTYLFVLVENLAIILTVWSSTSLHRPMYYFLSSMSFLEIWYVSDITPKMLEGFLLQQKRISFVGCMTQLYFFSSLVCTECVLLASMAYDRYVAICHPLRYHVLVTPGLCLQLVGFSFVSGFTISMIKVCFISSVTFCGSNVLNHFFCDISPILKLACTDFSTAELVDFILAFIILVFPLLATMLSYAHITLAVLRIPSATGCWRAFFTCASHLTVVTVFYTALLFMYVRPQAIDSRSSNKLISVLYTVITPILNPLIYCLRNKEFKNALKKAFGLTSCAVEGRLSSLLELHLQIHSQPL
Outline: as §1

OR6B3 T48I R131C = test system: T12, OR6B3 T48I R131C
T12 sequence (whole entry): T11 sequence (whole entry) with T48I, R131C
Outline: as §1

OR6C1 (Homo sapiens) = molecular target: T13, OR6C1 (Homo sapiens) (UniProt Q96RD1)
T13 sequence (whole entry): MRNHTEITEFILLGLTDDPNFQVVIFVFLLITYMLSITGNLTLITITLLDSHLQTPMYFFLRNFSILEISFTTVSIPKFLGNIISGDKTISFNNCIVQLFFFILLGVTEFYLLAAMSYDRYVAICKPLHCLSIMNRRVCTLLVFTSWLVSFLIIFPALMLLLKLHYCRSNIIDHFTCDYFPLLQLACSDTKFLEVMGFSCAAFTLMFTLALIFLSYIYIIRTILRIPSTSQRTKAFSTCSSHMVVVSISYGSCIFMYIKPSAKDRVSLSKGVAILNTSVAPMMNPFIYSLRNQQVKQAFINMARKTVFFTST
Outline: as §1

OR6C1 C130Y H165D V246I = test system: T14, OR6C1 C130Y H165D V246I
T14 sequence (whole entry): T13 sequence (whole entry) with C130Y, H165D, V246I
Outline: as §1

OR6C2 (Homo sapiens) = molecular target: T15, OR6C2 (Homo sapiens) (UniProt Q9NZP2)
T15 sequence (whole entry): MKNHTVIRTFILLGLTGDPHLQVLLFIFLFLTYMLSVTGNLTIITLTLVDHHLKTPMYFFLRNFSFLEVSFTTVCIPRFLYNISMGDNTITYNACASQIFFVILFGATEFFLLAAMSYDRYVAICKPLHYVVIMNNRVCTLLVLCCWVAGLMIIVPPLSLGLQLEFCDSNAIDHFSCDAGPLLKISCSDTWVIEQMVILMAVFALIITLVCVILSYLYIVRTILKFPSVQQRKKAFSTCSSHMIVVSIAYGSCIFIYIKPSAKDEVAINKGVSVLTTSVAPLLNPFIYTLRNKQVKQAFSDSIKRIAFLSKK
Outline: as §1

OR6C3 (Homo sapiens) = molecular target: T16, OR6C3 (Homo sapiens) (UniProt Q9NZP0)
T16 sequence (whole entry): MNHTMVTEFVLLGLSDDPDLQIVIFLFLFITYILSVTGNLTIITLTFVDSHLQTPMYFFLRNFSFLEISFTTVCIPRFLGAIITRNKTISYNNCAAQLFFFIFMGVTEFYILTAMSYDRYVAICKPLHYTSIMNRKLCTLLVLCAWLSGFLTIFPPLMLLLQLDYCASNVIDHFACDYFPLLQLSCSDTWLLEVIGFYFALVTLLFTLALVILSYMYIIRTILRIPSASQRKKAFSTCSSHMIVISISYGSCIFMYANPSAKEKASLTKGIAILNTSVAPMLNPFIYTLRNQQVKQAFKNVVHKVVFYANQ
Outline: as §1

OR6C4 (Homo sapiens) = molecular target: T17, OR6C4 (Homo sapiens) (UniProt Q8NGE1)
T17 sequence (whole entry): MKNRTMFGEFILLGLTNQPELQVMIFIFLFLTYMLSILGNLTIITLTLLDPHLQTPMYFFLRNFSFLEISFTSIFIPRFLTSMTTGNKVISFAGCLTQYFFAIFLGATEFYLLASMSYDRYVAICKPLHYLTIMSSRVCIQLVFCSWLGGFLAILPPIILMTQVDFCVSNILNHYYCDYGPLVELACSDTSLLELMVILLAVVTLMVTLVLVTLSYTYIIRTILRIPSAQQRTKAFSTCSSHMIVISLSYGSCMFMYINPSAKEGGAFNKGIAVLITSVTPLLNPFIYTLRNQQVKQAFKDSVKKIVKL
Outline: as §1

OR6C4 = test system: T18, OR6C4
T18 sequence (whole entry): T17 sequence (whole entry) with I37V
Outline: as §1

OR6C6 (Homo sapiens) = molecular target: T19, OR6C6 (Homo sapiens) (UniProt A6NF89)
T19 sequence (whole entry): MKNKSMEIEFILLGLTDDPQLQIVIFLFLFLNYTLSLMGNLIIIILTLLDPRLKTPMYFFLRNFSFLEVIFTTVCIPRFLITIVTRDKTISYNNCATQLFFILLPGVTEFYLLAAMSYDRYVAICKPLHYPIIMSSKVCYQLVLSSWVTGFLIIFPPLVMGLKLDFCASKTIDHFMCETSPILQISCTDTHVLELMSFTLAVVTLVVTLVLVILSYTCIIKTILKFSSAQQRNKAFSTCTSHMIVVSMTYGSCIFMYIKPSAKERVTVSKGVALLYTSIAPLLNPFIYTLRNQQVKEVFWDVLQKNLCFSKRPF
Outline: as §1

OR6C6 M6I = test system: T20, OR6C6 M6I
T20 sequence (whole entry): T19 sequence (whole entry) with M6I
Outline: as §1

Measured: odorant receptor agonist call;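 further: active if original authors judged signal statistically different from baseline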

CC1=C(O)C(=O)C(C)O1 (stereo not drawn)
inactive: all assays above

CCCCCCC=CCCC=O
inactive: all assays above

CC1=C(O)C(=O)OC1C (stereo not drawn)
inactive: all assays above

CCCCCC(S)C(C)CO (stereo not drawn)
not listed: OR5T2 S4G | OR5W2 R189C | OR6A2 I50V | OR6B2 R122C C179R | OR6B3 T48I R131C | OR6C1 C130Y H165D V246I | OR6C4 | OR6C6 M6I
inactive: all other assays above

CC1CCCCCCCCCCCCC(=O)C1 (stereo not drawn)
not listed: OR5T2 S4G | OR5W2 R189C | OR6A2 I50V | OR6B2 R122C C179R | OR6B3 T48I R131C | OR6C1 C130Y H165D V246I | OR6C4 | OR6C6 M6I
inactive: all other assays above

CCC1OC(=O)C(O)=C1C (stereo not drawn)
inactive: all assays above

CC(=O)c1c(C)c([N+](=O)[O-])c(C(C)(C)C)c([N+](=O)[O-])c1C
not listed: OR5T2 S4G | OR5W2 R189C | OR6A2 I50V | OR6B2 R122C C179R | OR6B3 T48I R131C | OR6C1 C130Y H165D V246I | OR6C4 | OR6C6 M6I
inactive: all other assays above

CCC(S)C(C)CO (stereo not drawn)
not listed: OR5T2 S4G | OR5W2 R189C | OR6A2 I50V | OR6B2 R122C C179R | OR6B3 T48I R131C | OR6C1 C130Y H165D V246I | OR6C4 | OR6C6 M6I
inactive: all other assays above

From the M2OR odorant receptor database
